{
  "source": "ChEMBL document CHEMBL1124473",
  "about": "“Synthesis and antiproliferative effects of novel 5'-fluorinated analogues of 5'-deoxy-5'-(methylthio)adenosine” (J Med Chem, 1989)",
  "key": {"[1]": {"system": "L1210", "test": "Compound was evaluated for effect on polyamine pools in the L1210 murine leukemia cell lines by the inhibition of spermine synthase at 600 uM", "type": "functional, Mus musculus"}, "[2]": {"system": "L5178Y", "test": "Inhibition of growth of L5178Y murine leukemia cell line in percent of control at 60 uM", "type": "functional, Mus musculus", "design": "scale not given: the % may be the effect or the level left", "procedure,_shortened": "(§1)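 Cultures in RPMI 1640 with 10% Nu Serum IV and HEPES/MOPS buffer, treated at 0 h with the listed concentration from DMSO stock diluted in serum-free medium. Cell number by electronic particle counting after 48 h, expressed as % of untreated control. Average of at least three separate experiments.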"}, "[3]": {"system": "L5178Y", "test": "Compound was evaluated for effect on polyamine pools in the L5178Y murine leukemia cell lines by the inhibition of spermine synthase at 60 uM", "type": "functional, Mus musculus"}, "[4]": {"system": "L1210", "test": "Compound was evaluated for effect on polyamine pools in the L1210 murine leukemia cell lines by the inhibition of spermidine synthase at 600 uM", "type": "functional, Mus musculus"}, "[5]": {"system": "L1210", "test": "Inhibition of growth of L1210 murine leukemia cell line in percent of control at 600 uM", "type": "functional, Mus musculus", "design": "scale not given: the % may be the effect or the level left", "procedure,_shortened": "as §1"}, "[6]": {"system": "L1210", "test": "Compound was evaluated for effect on polyamine pools in the L1210 murine leukemia cell lines by the inhibition of put at 600 uM", "type": "functional, Mus musculus"}, "[7]": {"system": "L5178Y", "test": "Compound was evaluated for its ability to inhibit growth by 50% at 48 hr in L5178Y murine leukemia cells", "type": "functional, cell-based", "conditions": "Mus musculus"}, "[8]": {"system": "L5178Y", "test": "Compound was evaluated for effect on polyamine pools in the L5178Y murine leukemia cell lines by the inhibition of put at 60 uM", "type": "functional, Mus musculus"}, "[9]": {"system": "L5178Y", "test": "Compound was evaluated for effect on polyamine pools in the L5178Y murine leukemia cell lines by the inhibition of spermidine synthase at 60 uM", "type": "functional, Mus musculus"}, "[10]": {"system": "L1210", "test": "Compound was evaluated for its ability to inhibit growth by 50% at 48 hr in L1210 murine leukemia cells", "type": "functional, cell-based", "conditions": "Mus musculus, L1210, 48 h"}, "[11]": {"biological_target": "T1, S-methyl-5'-thioadenosine phosphorylase (Mus musculus, UniProt Q9CQ65)", "T1 sequence (Q9CQ65 whole entry)": "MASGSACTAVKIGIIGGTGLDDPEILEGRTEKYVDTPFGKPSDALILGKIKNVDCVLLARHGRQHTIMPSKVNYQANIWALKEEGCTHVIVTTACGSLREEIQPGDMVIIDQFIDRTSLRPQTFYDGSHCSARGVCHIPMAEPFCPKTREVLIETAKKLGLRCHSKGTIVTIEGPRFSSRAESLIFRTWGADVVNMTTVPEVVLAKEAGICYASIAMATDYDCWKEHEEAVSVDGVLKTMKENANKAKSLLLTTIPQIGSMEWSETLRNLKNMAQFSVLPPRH", "test": "Compound was evaluated for the inhibition of mouse liver MTA phosphorylase", "procedure,_shortened": "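Mouse liver enzyme, partially purified (acid precipitation, 65 °C heat step, DEAE-Sephacel). 0.1 mL reaction: 4 μmol potassium phosphate pH 7.4, 0.1 μmol DTT, 20 μg BSA, 50 nmol MTA, ~2 × 10^5 cpm [methyl-3H]MTA; 10 min, 37 °C. Stopped with charcoal/TCA; [3H]MTRP in supernatant counted by liquid scintillation.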"}, "[12]": {"system": "L1210", "test": "Compound was evaluated for effect on polyamine pools in the L1210 murine leukemia cell lines by the inhibition of put at 200 uM", "type": "functional, Mus musculus"}, "[13]": {"system": "L5178Y", "test": "Compound was evaluated for effect on polyamine pools in the L5178Y murine leukemia cell lines by the inhibition of spermidine synthase at 200 uM", "type": "functional, Mus musculus"}, "[14]": {"system": "L1210", "test": "Compound was evaluated for effect on polyamine pools in the L1210 murine leukemia cell lines by the inhibition of spermidine synthase at 200 uM", "type": "functional, Mus musculus"}, "[15]": {"system": "L1210", "test": "Inhibition of growth of L1210 murine leukemia cell line in percent of control at 200 uM", "type": "functional, Mus musculus", "design": "scale not given: the % may be the effect or the level left", "procedure,_shortened": "as §1"}, "[16]": {"system": "L5178Y", "test": "Compound was evaluated for effect on polyamine pools in the L5178Y murine leukemia cell lines by the inhibition of spermine synthase at 200 uM", "type": "functional, Mus musculus"}, "[17]": {"system": "L5178Y", "test": "Inhibition of growth of L5178Y murine leukemia cell line in percent of control at 200 uM", "type": "functional, Mus musculus", "design": "scale not given: the % may be the effect or the level left", "procedure,_shortened": "as §1"}, "[18]": {"system": "L5178Y", "test": "Compound was evaluated for effect on polyamine pools in the L5178Y murine leukemia cell lines by the inhibition of put at 200 uM", "type": "functional, Mus musculus"}, "[19]": {"system": "L1210", "test": "Compound was evaluated for effect on polyamine pools in the L1210 murine leukemia cell lines by the inhibition of spermine synthase at 200 uM", "type": "functional, Mus musculus"}},
  "data": [
    {"smiles": "CSC[C@H]1O[C@@H](n2cnc3c(N)ncnc32)[C@H](O)[C@@H]1O", "note": "[METHYLTHIOADENOSINE]", "values": [
      {"measurement": "Activity", "setting": "[1]", "value": "0.2 nM (10e6*cells)-1"},
      {"measurement": "Control", "setting": "[2]", "value": 57, "unit": "%"},
      {"measurement": "Activity", "setting": "[3]", "value": "0.47 nM (10e6*cells)-1"},
      {"measurement": "Activity", "setting": "[4]", "value": "1.59 nM (10e6*cells)-1"},
      {"measurement": "Control", "setting": "[5]", "value": 53, "unit": "%"},
      {"measurement": "Activity", "setting": "[6]", "value": "3.64 nM (10e6*cells)-1"},
      {"measurement": "IC50", "setting": "[7]", "value": 60, "unit": "µM"},
      {"measurement": "Activity", "setting": "[8]", "value": "1.24 nM (10e6*cells)-1"},
      {"measurement": "Activity", "setting": "[9]", "value": "3.03 nM (10e6*cells)-1"},
      {"measurement": "IC50", "setting": "[10]", "value": 600, "unit": "µM"}
    ]},
    {"smiles": "Nc1ncnc2c1ncn2C1O[C@H](CI)[C@@H](O)[C@H]1O", "note": "(stereo not given in full)", "values": [
      {"measurement": "IC50", "setting": "[7]", "value": 2, "unit": "µM"},
      {"measurement": "IC50", "setting": "[10]", "value": 300, "unit": "µM"}
    ]},
    {"smiles": "Nc1ncnc2c1ncn2C1O[C@H](CSCF)[C@@H](O)[C@H]1O", "note": "(stereo not given in full)", "values": [
      {"measurement": "Ki", "setting": "[11]", "value": 3.3, "unit": "µM"},
      {"measurement": "Activity", "setting": "[12]", "value": 0.62, "unit": "nM/10e6"},
      {"measurement": "Activity", "setting": "[13]", "value": "2.47 nM (10e6*cells)-1"},
      {"measurement": "Activity", "setting": "[14]", "value": "2.93 nM (10e6*cells)-1"},
      {"measurement": "Control", "setting": "[15]", "value": 67, "unit": "%"},
      {"measurement": "Activity", "setting": "[16]", "value": "1.32 nM (10e6*cells)-1"},
      {"measurement": "Control", "setting": "[17]", "value": 45, "unit": "%"},
      {"measurement": "IC50", "setting": "[7]", "value": 200, "unit": "µM"},
      {"measurement": "Activity", "setting": "[18]", "value": "0.41 nM (10e6*cells)-1"},
      {"measurement": "Activity", "setting": "[19]", "value": "0.6 nM (10e6*cells)-1"},
      {"measurement": "IC50", "setting": "[10]", "value": 300, "unit": "µM"}
    ]},
    {"smiles": "CSC(F)[C@H]1OC(n2cnc3c(N)ncnc32)[C@H](O)[C@@H]1O", "note": "(stereo not given in full)", "values": [
      {"measurement": "IC50", "setting": "[7]", "value": 0.7, "unit": "µM"},
      {"measurement": "IC50", "setting": "[10]", "value": 2, "unit": "µM"}
    ]}
  ]
}
